How the values were obtained:
[1] = target: Beta-adrenergic receptor kinase 1 (Homo sapiens) (UniProt P25098); test: Inhibition of GRK2 at 10 uM
[2] = target: RAC-gamma serine/threonine-protein kinase (Homo sapiens) (UniProt Q9Y243); test: Inhibition of AKT3 at 10 uM
[3] = target: Protein-tyrosine kinase 6 (Homo sapiens) (UniProt Q13882); test: Inhibition of Brk at 10 uM
[4] = target: G protein-coupled receptor kinase 5 (Homo sapiens) (UniProt P34947); test: Inhibition of GRK5 at 10 uM
[5] = test system: Tyrosine-protein kinase ABL1 (Homo sapiens), P00519 [Y253F]; test: Inhibition of ABL1 Y253F (mutant) at 10 uM
[6] = target: MAP/microtubule affinity-regulating kinase 4 (Homo sapiens) (UniProt Q96L34); test: Inhibition of MARK4 at 10 uM
[7] = target: Protein kinase C zeta type (Homo sapiens) (UniProt Q05513); test: Inhibition of PKCzeta at 10 uM
[8] = target: Dual specificity mitogen-activated protein kinase kinase 6 (Homo sapiens) (UniProt P52564); test: Inhibition of MKK6 at 10 uM
[9] = target: Serine/threonine-protein kinase PLK1 (Homo sapiens) (UniProt P53350); test: Inhibition of PLK1 at 10 uM
[10] = target: Proto-oncogene tyrosine-protein kinase ROS (Homo sapiens) (UniProt P08922); test: Inhibition of ROS1 at 10 uM
[11] = target: Insulin receptor-related protein (Homo sapiens) (UniProt P14616); test: Inhibition of INSRR at 10 uM
[12] = test system: Rattus norvegicus; test: Antiinflammatory activity in Lewis rat assessed as inhibition of LPS-induced TNFalpha release at 5 mg/kg administered before LPS challenge and measured after 4 hrs by ELISA; type: functional
Outline: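 Rat LPS challenge. The compound was given at –4 h relative to LPS, at the dose in mg/kg shown for each line. Read-out is percent inhibition of TNFα.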

[13] = target: Cytoplasmic tyrosine-protein kinase BMX (Homo sapiens) (UniProt P51813); test: Inhibition of BMX at 10 uM
[14] = target: Serine/threonine-protein kinase Nek9 (Homo sapiens) (UniProt Q8TD19); test: Inhibition of NEK9 at 10 uM
[15] = target: Serine/threonine-protein kinase PAK 6 (Homo sapiens) (UniProt Q9NQU5); test: Inhibition of PAK6 at 10 uM
[16] = Inhibition of KHS1 at 10 uM
[17] = target: Mitogen-activated protein kinase 1 (Homo sapiens) (UniProt P28482); test: Inhibition of ERK2 at 10 uM
[18] = target: Ephrin type-B receptor 3 (Homo sapiens) (UniProt P54753); test: Inhibition of EPHB3 at 10 uM
[19] = target: Cyclin-dependent kinase 7/ cyclin H (Homo sapiens) (UniProt P51946+P50613); test: Inhibition of CDK7/cyclin H/MNAT1 at 10 uM; type: protein-complex assay
[20] = test system: Tyrosine-protein kinase ABL1 (Homo sapiens), P00519 [T315I]; test: Inhibition of ABL1 T315I (mutant) at 10 uM
[21] = test system: Proto-oncogene tyrosine-protein kinase receptor Ret (Homo sapiens), P07949 [Y791F]; test: Inhibition of RET Y791F (mutant) at 10 uM
[22] = Inhibition of PKG2 at 10 uM
[23] = test system: Hepatocyte growth factor receptor (Homo sapiens), P08581 [M1250T]; test: Inhibition of MET M1250T (mutant) at 10 uM
[24] = target: Casein kinase I isoform epsilon (Homo sapiens) (UniProt P49674); test: Inhibition of CSNK1E at 10 uM
[25] = test system: Platelet-derived growth factor receptor alpha (Homo sapiens), P16234 [T674I]; test: Inhibition of PDGFRalpha T674I (mutant) at 10 uM
[26] = target: Calcium/calmodulin-dependent protein kinase type 1 (Homo sapiens) (UniProt Q14012); test: Inhibition of CAMK1 at 10 uM
[27] = target: Interleukin-1 receptor-associated kinase 1 (Homo sapiens) (UniProt P51617); test: Inhibition of IRAK1 at 10 uM
[28] = test system: Proto-oncogene tyrosine-protein kinase receptor Ret (Homo sapiens), P07949 [V804L]; test: Inhibition of RET V804L (mutant) at 10 uM
[29] = target: Tyrosine-protein kinase Fyn (Homo sapiens) (UniProt P06241); test: Inhibition of FYN at 10 uM
[30] = target: Protein kinase C beta type (Homo sapiens) (UniProt P05771); test: Inhibition of PKCbeta1 at 10 uM
[31] = target: Ephrin type-A receptor 3 (Homo sapiens) (UniProt P29320); test: Inhibition of EPHA3 at 10 uM
[32] = target: Vascular endothelial growth factor receptor 3 (Homo sapiens) (UniProt P35916); test: Inhibition of FLT4 at 10 uM
[33] = target: Serine/threonine-protein kinase Chk2 (Homo sapiens) (UniProt O96017); test: Inhibition of CHK2 at 10 uM
[34] = target: Non-receptor tyrosine-protein kinase TYK2 (Homo sapiens) (UniProt P29597); test: Inhibition of TYK2 at 10 uM
[35] = test system: Serine/threonine-protein kinase B-raf (Homo sapiens), P15056 [V600E]; test: Inhibition of B-Raf V599E (mutant) at 10 uM
[36] = test system: Epidermal growth factor receptor (Homo sapiens), P00533 [T790M]; test: Inhibition of EGFR T790M (mutant) at 10 uM; type: protein assay
[37] = target: NUAK family SNF1-like kinase 1 (Homo sapiens) (UniProt O60285); test: Inhibition of NUAK1 at 10 uM
[38] = target: Serine/threonine-protein kinase 24 (Homo sapiens) (UniProt Q9Y6E0); test: Inhibition of MST3 at 10 uM
[39] = target: Misshapen-like kinase 1 (Homo sapiens) (UniProt Q8N4C8); test: Inhibition of MINK1 at 10 uM
[40] = target: Cyclin-dependent kinase 5/CDK5 activator 1 (Homo sapiens) (UniProt Q00535+Q15078); test: Inhibition of CDK5/p25 at 10 uM; type: protein-complex assay
[41] = target: Mitogen-activated protein kinase 8 (Homo sapiens) (UniProt P45983); test: Inhibition of JNK1 at 10 uM
[42] = target: Serine/threonine-protein kinase N1 (Homo sapiens) (UniProt Q16512); test: Inhibition of PRK1 at 10 uM
[43] = target: SRSF protein kinase 2 (Homo sapiens) (UniProt P78362); test: Inhibition of SRPK2 at 10 uM
[44] = target: Tyrosine-protein kinase FRK (Homo sapiens) (UniProt P42685); test: Inhibition of FRK at 10 uM
[45] = target: Receptor-type tyrosine-protein kinase FLT3 (Homo sapiens) (UniProt P36888); test: Inhibition of FLT3 at 10 uM
[46] = target: Testis-specific serine/threonine-protein kinase 2 (Homo sapiens) (UniProt Q96PF2); test: Inhibition of TSSK2 at 10 uM

Sequence of Proto-oncogene tyrosine-protein kinase receptor Ret (Homo sapiens), P07949 [V804L] (P07949 whole entry V804L): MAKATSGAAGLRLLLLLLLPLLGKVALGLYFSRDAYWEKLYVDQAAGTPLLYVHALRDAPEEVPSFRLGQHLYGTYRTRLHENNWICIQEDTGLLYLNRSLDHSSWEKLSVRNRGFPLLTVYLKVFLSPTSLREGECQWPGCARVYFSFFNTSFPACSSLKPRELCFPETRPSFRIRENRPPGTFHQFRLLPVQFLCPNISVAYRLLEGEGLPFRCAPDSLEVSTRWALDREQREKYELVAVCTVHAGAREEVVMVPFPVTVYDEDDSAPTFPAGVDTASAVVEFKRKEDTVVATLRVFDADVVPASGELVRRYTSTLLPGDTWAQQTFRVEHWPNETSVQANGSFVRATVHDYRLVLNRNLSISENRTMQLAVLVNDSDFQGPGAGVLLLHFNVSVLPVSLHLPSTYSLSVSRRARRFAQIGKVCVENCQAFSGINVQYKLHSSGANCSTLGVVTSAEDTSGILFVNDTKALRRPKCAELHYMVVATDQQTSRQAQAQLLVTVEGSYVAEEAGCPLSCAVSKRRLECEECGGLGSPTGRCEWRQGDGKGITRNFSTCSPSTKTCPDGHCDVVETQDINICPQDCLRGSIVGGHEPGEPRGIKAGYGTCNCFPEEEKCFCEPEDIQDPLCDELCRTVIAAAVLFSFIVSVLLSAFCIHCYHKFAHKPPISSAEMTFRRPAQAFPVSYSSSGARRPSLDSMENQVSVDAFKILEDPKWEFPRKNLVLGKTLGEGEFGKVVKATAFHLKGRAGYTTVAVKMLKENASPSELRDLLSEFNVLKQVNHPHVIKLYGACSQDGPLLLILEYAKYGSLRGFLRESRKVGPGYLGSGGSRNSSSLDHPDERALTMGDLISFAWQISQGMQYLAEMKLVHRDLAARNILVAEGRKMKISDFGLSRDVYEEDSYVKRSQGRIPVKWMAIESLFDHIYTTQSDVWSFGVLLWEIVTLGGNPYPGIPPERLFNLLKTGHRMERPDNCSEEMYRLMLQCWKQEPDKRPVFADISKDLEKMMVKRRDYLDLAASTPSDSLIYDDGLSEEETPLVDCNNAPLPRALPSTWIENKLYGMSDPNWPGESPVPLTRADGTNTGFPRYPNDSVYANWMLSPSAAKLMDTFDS
Sequence of Tyrosine-protein kinase FRK (Homo sapiens) (P42685 whole entry): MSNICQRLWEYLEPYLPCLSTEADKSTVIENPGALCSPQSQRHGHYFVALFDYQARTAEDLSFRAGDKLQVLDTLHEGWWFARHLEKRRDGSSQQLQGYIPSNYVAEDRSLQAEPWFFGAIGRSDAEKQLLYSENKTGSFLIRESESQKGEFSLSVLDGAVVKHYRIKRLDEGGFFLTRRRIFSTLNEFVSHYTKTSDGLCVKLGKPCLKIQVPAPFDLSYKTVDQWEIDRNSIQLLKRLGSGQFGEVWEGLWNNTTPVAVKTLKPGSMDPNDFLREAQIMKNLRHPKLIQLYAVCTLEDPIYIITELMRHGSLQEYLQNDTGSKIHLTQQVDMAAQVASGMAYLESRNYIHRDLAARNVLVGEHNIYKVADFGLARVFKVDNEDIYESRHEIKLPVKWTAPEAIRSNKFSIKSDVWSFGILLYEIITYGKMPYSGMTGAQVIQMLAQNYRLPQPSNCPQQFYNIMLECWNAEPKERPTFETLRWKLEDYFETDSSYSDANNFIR
Sequence of Vascular endothelial growth factor receptor 3 (Homo sapiens) (P35916 whole entry): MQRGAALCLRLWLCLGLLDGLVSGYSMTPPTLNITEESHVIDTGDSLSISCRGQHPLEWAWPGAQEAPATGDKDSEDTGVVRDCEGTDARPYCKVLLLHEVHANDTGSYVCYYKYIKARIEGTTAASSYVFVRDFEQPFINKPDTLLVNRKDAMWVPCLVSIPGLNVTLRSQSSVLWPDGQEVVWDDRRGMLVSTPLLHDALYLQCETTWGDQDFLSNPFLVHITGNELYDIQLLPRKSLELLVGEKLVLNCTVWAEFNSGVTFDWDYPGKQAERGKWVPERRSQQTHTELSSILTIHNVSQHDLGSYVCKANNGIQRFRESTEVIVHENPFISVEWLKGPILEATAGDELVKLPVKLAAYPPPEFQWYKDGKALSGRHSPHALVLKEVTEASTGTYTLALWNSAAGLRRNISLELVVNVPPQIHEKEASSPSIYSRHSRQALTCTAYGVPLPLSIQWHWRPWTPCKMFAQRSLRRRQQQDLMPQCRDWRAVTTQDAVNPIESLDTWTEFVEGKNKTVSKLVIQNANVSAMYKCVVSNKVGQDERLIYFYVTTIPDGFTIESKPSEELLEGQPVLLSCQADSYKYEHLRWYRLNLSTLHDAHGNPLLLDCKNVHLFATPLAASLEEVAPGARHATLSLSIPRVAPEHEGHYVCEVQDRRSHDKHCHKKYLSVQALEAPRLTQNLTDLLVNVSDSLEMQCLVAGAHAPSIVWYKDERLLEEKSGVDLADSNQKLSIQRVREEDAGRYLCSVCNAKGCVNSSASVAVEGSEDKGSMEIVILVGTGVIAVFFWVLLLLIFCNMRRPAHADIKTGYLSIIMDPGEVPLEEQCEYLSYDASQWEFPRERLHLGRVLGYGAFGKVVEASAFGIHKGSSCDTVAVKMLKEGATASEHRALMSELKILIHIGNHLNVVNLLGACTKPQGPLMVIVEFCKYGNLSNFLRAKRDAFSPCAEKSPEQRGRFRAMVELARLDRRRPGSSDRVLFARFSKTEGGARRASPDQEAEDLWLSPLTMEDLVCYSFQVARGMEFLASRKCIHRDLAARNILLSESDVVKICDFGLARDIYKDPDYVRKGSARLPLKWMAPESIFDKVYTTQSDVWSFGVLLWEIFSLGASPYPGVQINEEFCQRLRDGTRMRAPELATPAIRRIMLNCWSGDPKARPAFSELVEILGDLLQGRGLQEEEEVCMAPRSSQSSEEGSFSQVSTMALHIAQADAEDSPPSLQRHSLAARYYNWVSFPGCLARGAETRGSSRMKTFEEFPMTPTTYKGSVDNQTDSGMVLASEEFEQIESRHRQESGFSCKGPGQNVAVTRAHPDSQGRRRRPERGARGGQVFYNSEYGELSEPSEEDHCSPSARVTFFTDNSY
Sequence of Tyrosine-protein kinase Fyn (Homo sapiens) (P06241 2-537 limits assumed): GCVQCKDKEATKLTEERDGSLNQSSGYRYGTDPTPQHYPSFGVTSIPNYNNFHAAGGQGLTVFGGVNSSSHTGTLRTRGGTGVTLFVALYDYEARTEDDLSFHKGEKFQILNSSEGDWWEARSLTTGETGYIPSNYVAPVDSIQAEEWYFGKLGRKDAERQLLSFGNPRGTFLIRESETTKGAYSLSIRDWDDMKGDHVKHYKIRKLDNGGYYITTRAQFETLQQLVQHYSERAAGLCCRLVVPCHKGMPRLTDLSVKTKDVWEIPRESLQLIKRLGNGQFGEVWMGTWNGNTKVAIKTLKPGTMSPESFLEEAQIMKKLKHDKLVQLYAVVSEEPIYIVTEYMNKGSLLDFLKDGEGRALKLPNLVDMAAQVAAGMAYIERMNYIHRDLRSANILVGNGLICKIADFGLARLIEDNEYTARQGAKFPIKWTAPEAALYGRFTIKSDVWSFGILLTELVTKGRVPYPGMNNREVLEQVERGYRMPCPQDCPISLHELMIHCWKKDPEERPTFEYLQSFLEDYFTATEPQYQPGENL
Sequence of SRSF protein kinase 2 (Homo sapiens) (P78362 whole entry, looked up): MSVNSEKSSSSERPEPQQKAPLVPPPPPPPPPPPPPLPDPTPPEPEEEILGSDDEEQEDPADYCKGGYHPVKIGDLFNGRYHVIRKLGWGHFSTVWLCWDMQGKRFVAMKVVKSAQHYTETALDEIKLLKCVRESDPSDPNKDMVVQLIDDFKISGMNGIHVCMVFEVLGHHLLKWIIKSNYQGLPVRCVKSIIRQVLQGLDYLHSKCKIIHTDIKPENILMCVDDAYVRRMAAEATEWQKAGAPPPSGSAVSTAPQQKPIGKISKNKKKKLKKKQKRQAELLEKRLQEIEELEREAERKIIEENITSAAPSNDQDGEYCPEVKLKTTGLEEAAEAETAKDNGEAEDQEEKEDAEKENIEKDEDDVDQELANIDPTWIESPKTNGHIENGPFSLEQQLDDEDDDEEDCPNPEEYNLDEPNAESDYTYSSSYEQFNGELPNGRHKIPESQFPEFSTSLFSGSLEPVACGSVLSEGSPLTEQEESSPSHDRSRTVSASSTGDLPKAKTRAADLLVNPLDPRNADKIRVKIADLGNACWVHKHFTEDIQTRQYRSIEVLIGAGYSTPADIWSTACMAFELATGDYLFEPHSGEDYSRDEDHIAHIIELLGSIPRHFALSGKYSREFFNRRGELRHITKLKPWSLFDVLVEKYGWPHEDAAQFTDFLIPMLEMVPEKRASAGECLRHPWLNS
Sequence of Interleukin-1 receptor-associated kinase 1 (Homo sapiens) (P51617 whole entry, looked up): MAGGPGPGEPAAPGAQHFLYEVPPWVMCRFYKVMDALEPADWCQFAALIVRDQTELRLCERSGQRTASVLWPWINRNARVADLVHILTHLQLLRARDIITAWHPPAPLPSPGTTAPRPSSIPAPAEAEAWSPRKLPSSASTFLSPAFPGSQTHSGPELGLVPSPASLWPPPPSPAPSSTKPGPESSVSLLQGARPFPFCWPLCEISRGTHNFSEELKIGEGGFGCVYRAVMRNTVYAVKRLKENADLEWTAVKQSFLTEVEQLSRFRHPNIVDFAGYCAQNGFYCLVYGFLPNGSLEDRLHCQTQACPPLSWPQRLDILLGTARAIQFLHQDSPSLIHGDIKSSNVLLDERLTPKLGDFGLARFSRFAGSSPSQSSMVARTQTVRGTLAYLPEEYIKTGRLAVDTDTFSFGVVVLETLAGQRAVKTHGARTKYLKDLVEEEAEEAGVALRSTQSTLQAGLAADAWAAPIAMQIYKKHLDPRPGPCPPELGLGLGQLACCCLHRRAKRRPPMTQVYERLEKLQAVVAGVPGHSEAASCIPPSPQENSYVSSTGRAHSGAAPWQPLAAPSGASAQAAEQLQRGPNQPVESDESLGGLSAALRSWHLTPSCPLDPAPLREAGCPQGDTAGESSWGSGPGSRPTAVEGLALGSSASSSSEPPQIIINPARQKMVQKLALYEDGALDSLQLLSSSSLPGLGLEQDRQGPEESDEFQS
Sequence of Proto-oncogene tyrosine-protein kinase receptor Ret (Homo sapiens), P07949 [Y791F] (P07949 whole entry Y791F): as the sequence (P07949 whole entry V804L) above, with Y791F, L804V counted along it

What does the source list for `Cc1cc(OCc2ccc(F)cc2F)c(Br)c(=O)n1Cc1ccc(CN(C)C)cc1`?
inhibition [1]: < 50%; inhibition [2]: < 50%; inhibition [3]: < 50%; inhibition [4]: < 50%; inhibition [5]: < 50%; inhibition [6]: < 50%; inhibition [7]: < 50%; inhibition [8]: < 50%; inhibition [9]: < 50%; inhibition [10]: < 50%; inhibition [11]: < 50%; inhibition in vivo at 5 mg/kg [12]: 87%; inhibition [13]: < 50%; inhibition [14]: < 50%; inhibition [15]: < 50%; inhibition [16]: < 50%; inhibition [17]: < 50%; inhibition [18]: < 50%; inhibition [19]: < 50%; inhibition [20]: < 50%; inhibition [21]: < 50%; inhibition [22]: < 50%; inhibition [23]: < 50%; inhibition [24]: < 50%; inhibition [25]: < 50%; inhibition [26]: < 50%; inhibition [27]: < 50%; inhibition [28]: < 50%; inhibition [29]: < 50%; inhibition [30]: < 50%; inhibition [31]: < 50%; inhibition [32]: < 50%; inhibition [33]: < 50%; inhibition [34]: < 50%; inhibition [35]: < 50%; inhibition [36]: < 50%; inhibition [37]: < 50%; inhibition [38]: < 50%; inhibition [39]: < 50%; inhibition [40]: < 50%; inhibition [41]: < 50%; inhibition [42]: < 50%; inhibition [43]: < 50%; inhibition [44]: < 50%; inhibition [45]: < 50%; inhibition [46]: < 50%

— ChEMBL document CHEMBL1154277, “Discovery of N-substituted pyridinones as potent and selective inhibitors of p38 kinase” (Bioorg Med Chem Lett, 2009)
